# In ChEMBL document CHEMBL1127046, “Antitumor agents. 3. Synthesis and biological activity of 4 beta-alkyl derivatives containing hydroxy, amino, and amido groups of 4'-O-demethyl-4-desoxypodophyllotoxin as antitumor agents” (J Med Chem, 1993):
# Tests used:
# [1] = tested on: SBC-3; experiment: Inhibition of growth of lung small cell carcinoma SBC-3 cell line; assay type: functional; settings: Homo sapiens, read-out: ED50 (the source's name)
# Summary of the method: (§1)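 Human tumour cell lines plated and grown 24 h in a CO2 incubator, then exposed to compound for 96 or 4 h. Cells counted by hemocytometer. IC50 is the concentration giving 50% reduction in cell number versus untreated control.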
# [2] = tested on: COLO 320DM; experiment: Inhibition of growth of colon carcinoma COLO 320DM cell line; assay type: functional; settings: Homo sapiens, read-out: ED50 (the source's name)
# Summary of the method: (§2)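 Cells were seeded and cultured for 24 h, then exposed to drug for 96 or 4 h. Cells were counted by hemocytometer. IC50 is the concentration giving a 50% reduction in cell number relative to control.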
# [3] = tested on: ACHN; experiment: Inhibition of growth of renal cancer ACHN cell line; assay type: functional; settings: Homo sapiens, read-out: ED50 (the source's name); summary of the method: as §1
# [4] = Inhibition of growth of renal cancer G-402 cell line; assay type: functional; settings: Homo sapiens, read-out: ED50 (the source's name); summary of the method: as §1
# [5] = Inhibition of DNA topoisomerase II from rat liver measured as 50% reduction in the amount of minicircle DNA relative to the control
# [6] = target: Tubulin (Bos taurus, UniProt Q6B856+Q862L2+Q862F3); experiment: Drug concentration needed to produce a 50% reduction of bovine brain tubulin polymerization relative to the control
# [7] = tested on: P388; experiment: Antitumor activity in vivo expressed as the percentage increase in life span at the P388 dose of 0.8 (mg/kg/day); assay type: functional, Mus musculus
# Summary of the method: (§3)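 P388 leukaemia, 1 × 10^6 cells given sc to male CDF1 mice (5 weeks old) on day 0. Drug was dosed iv on days 1–5 in saline with 3.5% DMSO and 6.5% Tween 80. Groups had 7 mice; controls had 10. ILS was calculated from mean survival time of treated versus control mice, excluding 30-day survivors.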
# [8] = tested on: Lewis lung carcinoma cell line; experiment: Mean body weight change after inoculation of 3.2 x 10 e 5 cells iv and administration of compounds iv from days 1-5 at the dose of 0.44 (mg/kg/day); assay type: functional, Mus musculus
# Summary of the method: (§4)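 Male BDF1 mice (5 weeks) given 3.2 x 10^5 Lewis lung carcinoma cells iv on day 0, then dosed iv on days 1–5. Seven mice per group, 14 controls. Mean body weight change (g) taken from day 0 to day 6.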
# [9] = tested on: Lewis lung carcinoma cell line; experiment: Mean body weight change after inoculation of 3.2 x 10 e 5 cells iv and administration of compounds iv from days 1-5 at the dose of 0.77 (mg/kg/day); assay type: functional, Mus musculus; summary of the method: as §4
# [10] = tested on: Lewis lung carcinoma cell line; experiment: Mean body weight change after inoculation of 3.2 x 10 e 5 cells iv and administration of compounds iv from days 1-5 at the dose of 0.25 (mg/kg/day); assay type: functional, Mus musculus; summary of the method: as §4
# [11] = tested on: P388; experiment: Antitumor activity in vivo expressed as the percentage increase in life span at the P388 dose of 0.4 (mg/kg/day); assay type: functional, Mus musculus; summary of the method: as §3
# [12] = tested on: Lewis lung carcinoma cell line; experiment: Increased life span at the lewis lung dose of 0.44 (mg/kg/day); assay type: functional, Mus musculus
# [13] = tested on: Lewis lung carcinoma cell line; experiment: Percentage inhibition of tumor growth at the lewis lung dose of 0.3 (mg/kg/ day); assay type: functional, Mus musculus
# Summary of the method: (§5)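 Lewis lung carcinoma fragments (2 mm3) implanted sc into male BDF1 mice (5 weeks) on day 0. Compound given iv on days 4–8, in saline or saline with 3.5% DMSO and 6.5% Tween 80. Seven mice per group, 10 controls. Percent inhibition from mean tumour weight versus control on day 17; p<0.05, 0.01 or 0.001 versus control.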
# [14] = organism: Homo sapiens; experiment: Inhibition of growth of hepatoma HLE cell line; assay type: functional; settings: read-out: ED50 (the source's name); summary of the method: as §2
# [15] = tested on: Lewis lung carcinoma cell line; experiment: Percentage inhibition of tumor growth at the lewis lung dose of 1.3 (mg/kg/ day); (p<0001); assay type: functional, Mus musculus; summary of the method: as §5
# [16] = tested on: Lewis lung carcinoma cell line; experiment: Increased life span at the lewis lung dose of 1.3 (mg/kg/day); assay type: functional, Mus musculus
# [17] = Inhibition of growth of lung small cell carcinoma RERF-LC-MA cell line; assay type: functional; settings: Homo sapiens; read-out: ED50 (the source's name); summary of the method: as §2
# [18] = tested on: A549; experiment: Inhibition of growth of lung non-small cell carcinoma A-549 cell line; assay type: functional; settings: Homo sapiens, read-out: ED50 (the source's name); summary of the method: as §2
# [19] = tested on: Lewis lung carcinoma cell line; experiment: Mean body weight change after inoculation of 3.2 x 10 e 5 cells iv and administration of compounds iv from days 1-5 at the dose of 1.3 (mg/kg/day); assay type: functional, Mus musculus; summary of the method: as §4
# [20] = Inhibition of growth of lung non-small cell carcinoma PC-7 cell line; assay type: functional; settings: Homo sapiens, read-out: ED50 (the source's name); summary of the method: as §2
# [21] = tested on: P388; experiment: Antitumor activity in vivo expressed as the percentage increase in life span at the P388 dose of 0.3 (mg/kg/day); assay type: functional, Mus musculus; summary of the method: as §3
# [22] = tested on: L1210; experiment: The number of mice survived for 30 days at the dose of 1.3 (mg/kg/day); assay type: functional, Mus musculus
# [23] = tested on: P388; experiment: Cytotoxicity against P388 leukemia; assay type: functional, cell-based; settings: Mus musculus
# [24] = Inhibition of growth of hepatoma HLF cell line; assay type: functional; settings: Homo sapiens, read-out: ED50 (the source's name); summary of the method: as §2
# [25] = Inhibition of growth of colon carcinoma COLO 2-1 cell line; assay type: functional; settings: Homo sapiens, read-out: ED50 (the source's name); summary of the method: as §2
# [26] = tested on: Lewis lung carcinoma cell line; experiment: Increased life span at the lewis lung dose of 0.25 (mg/kg/day); assay type: functional, Mus musculus
# [27] = tested on: Lewis lung carcinoma cell line; experiment: Percentage inhibition of tumor growth at the lewis lung dose of 2.3 (mg/kg/ day); (p<0001); assay type: functional, Mus musculus; summary of the method: as §5
# [28] = tested on: Lewis lung carcinoma cell line; experiment: Increased life span at the lewis lung dose of 0.77 (mg/kg/day); assay type: functional, Mus musculus
# [29] = tested on: L1210; experiment: Antitumor activity in vivo expressed as the percentage increase in life span at the dose of 1.3 (mg/kg/day); assay type: functional, Mus musculus
smiles,measurement,setting,value
COc1cc([C@@H]2c3cc4c(cc3[C@@H](CCN3CCN(C)CC3)C3COC(=O)[C@@H]32)OCO4)cc(OC)c1O.Cl.Cl (some centres undefined),EC50,[1],0.28 µg/mL
same,EC50,[2],0.99 µg/mL
same,EC50,[3],2 µg/mL
same,EC50,[4],0.25 µg/mL
same,IC50,[5],33.6 µM
same,IC50,[6],> 132 µM
same,ILS max,[7],182%
same,bwc,[8],0.3 g
same,bwc,[9],-0.9 g
same,bwc,[10],0.9 g
same,ILS max,[11],112%
same,ILS max,[12],67%
same,Inhibition,[13],37%
same,EC50,[14],0.13 µg/mL
same,Inhibition,[15],81%
same,ILS max,[16],127%
same,EC50,[17],5.8 µg/mL
same,EC50,[18],0.76 µg/mL
same,bwc,[19],-3.3 g
same,EC50,[20],2.9 µg/mL
same,ILS max,[21],67%
same,Survivors,[22],1
same,IC50,[23],3 nM
same,EC50,[24],1.6 µg/mL
same,EC50,[25],9.3 µg/mL
same,ILS max,[26],24%
same,Inhibition,[27],96%
same,ILS max,[28],91%
same,ILS max,[29],140%
